The record followed here is ChEMBL document CHEMBL4831547, “DNDI-6148: A Novel Benzoxaborole Preclinical Candidate for the Treatment of Visceral Leishmaniasis” (J Med Chem, 2021).

The nature of series [1]: Selectivity index, ratio of CC50 for human MRC5 cells to EC50 for Leishmania infantum MHOM/MA(BE)/67/ITMAP263. Particulars: read-out: Ratio CC50/EC50. It counts as toxicity.
The nature of series [2]: Drug metabolism in dog assessed as M12 metabolite formation. It counts as ADME, Canis lupus familiaris.
A short description of series [3]: Drug metabolism in hamster assessed as M12 metabolite formation. It counts as ADME, Mesocricetus auratus.
Series [4] can be described thus: Drug metabolism in rat assessed as M12 metabolite formation. It counts as ADME.
Series [5] is described as follows: Drug metabolism in human assessed as M12 metabolite formation. It counts as ADME.
A short description of series [6]: Drug metabolism in mouse assessed as M12 metabolite formation. It counts as ADME.
Series [7] can be described thus: Permeability of compound in dog MDCK-MDR1 cells at 2 uM after 150 min by LC-MS/MS analysis. Format: ADME, cell-based, Canis lupus familiaris. Particulars: mdck-mdr1, 2.5 h. In outline: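 Bidirectional MDCK-MDR1 monolayer permeability. A→B and B→A transport was measured in triplicate over 150 min at 37 °C, 5% CO2, and quantified by LC-MS/MS as analyte/internal standard peak-area ratio.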

Series [8] is described as follows: Genotoxicity in Salmonella typhimurium TA100 over 1 to 1000 ug in presence of S9 fraction by Ames test. Particulars: salmonella enterica subsp. enterica serovar typhimurium, dose 1-1000 µg. It counts as toxicity, subcellular. In outline: (§1)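 Mini-Ames reverse mutation screen in S. typhimurium TA98 and TA100, run with and without induced rat liver S9. Doses were 1.5, 4, 10, 25, 64, 160, 400 and 1000 μg per well. Positive controls were 2-aminoanthracene, 2-nitrofluorene and sodium azide; DMSO was the negative control.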

Series [9] can be described thus: Drug metabolism in human liver microsomes at 10 uM incubated for 60 mins by LC-UV/MS analysis. Format: ADME, Microsome. Particulars: 1 h. (In general: Microsomes from liver hold many membrane-bound enzymes, among them those of drug oxidation.)
A short description of series [10]: Genotoxicity in Salmonella typhimurium TA98 over 1 to 1000 ug in absence of S9 fraction by Ames test. It counts as toxicity. Particulars: salmonella enterica subsp. enterica serovar typhimurium, dose 1-1000 µg. In outline:
as §1

Series [11] is described as follows: Genotoxicity in Salmonella typhimurium TA100 over 1 to 1000 ug in absence of S9 fraction by Ames test. Format: toxicity. Particulars: salmonella enterica subsp. enterica serovar typhimurium, dose 1-1000 µg. In short, it runs like this:
as §1

The nature of series [12]: Clearance in human. Format: ADME.
Series [13] can be described thus: Toxicity in Sprague-Dawley rat at 50 mg/kg administered daily for 14 days. Format: organism-based. Particulars: in vivo, 336 h, time 14 day. In outline: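 Exploratory 14-day toxicology study with daily dosing in male and female Sprague-Dawley rats.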
Series [14] can be described thus: Drug metabolism in dog liver microsomes at 10 uM incubated for 60 mins by LC-UV/MS analysis. Particulars: 1 h. It counts as ADME, Canis lupus familiaris, Microsome. In short, it runs like this: (§2)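 Incubated at 10 μM with liver microsomes (1 mg/mL) from Beagle dog or Sprague-Dawley rat for 60 min. Reactions were stopped by precipitation with formic acid/acetonitrile, and metabolites were identified by LC-UV-MSn (n = 1–2).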

Series [15] in a line: Genotoxicity in Salmonella typhimurium TA98 over 1 to 1000 ug in presence of S9 fraction by Ames test. It counts as toxicity, subcellular. Particulars: salmonella enterica subsp. enterica serovar typhimurium, dose 1-1000 µg. In short, it runs like this:
as §1
A general note: The Ames test uses bacterial strains that need an amino acid and regain growth without it when mutated back.

The nature of series [16]: Drug metabolism in Sprague-Dawley rat liver microsomes at 10 uM incubated for 60 mins by LC-UV/MS analysis. It counts as ADME, Microsome. Particulars: 1 h. In outline: as §2

On to `O=C(Nc1ccc2c(c1)B(O)OC2)c1ccc(F)cc1C(F)(F)F`, for which the selectivity ratio in series [1] is over 24. Same read-out and setting: next, `O=C(Nc1ccc2c(c1)B(O)OC2)c1cn(-c2ccccn2)nn1`: 30; `Cc1c(C(=O)Nc2ccc3c(c2)B(O)OC3)cnn1CCC(F)(F)F`: over 5.

As for `Cc1nn(-c2ccccn2)cc1C(=O)Nc1ccc2c(c1)B(O)OC2`, the selectivity ratio in [1] was over 11. On the same count and under the same terms, next, `O=C(Nc1ccc2c(c1)B(O)OC2)c1cn(-c2ccc(Cl)cc2)nc1C(F)(F)F`: 2; `Cn1nc(C(=O)Nc2ccc3c(c2)B(O)OC3)cc1-c1ccccn1`: 31. Take `Cc1cccc(-n2ncc(C(=O)Nc3ccc4c(c3)B(O)OC4)c2C)n1`: the selectivity ratio in series [1] worked out at 25. Same read-out and setting: next, `O=C(Nc1ccc2c(c1)B(O)OC2)c1nnc(-c2ccccn2)o1`: over 32; `COc1cccc(-n2ncc(C(=O)Nc3ccc4c(c3)B(O)OC4)c2C)n1`: 31. Still for that read-out and setting: then `O=C(Nc1ccc2c(c1)B(O)OC2)c1cn(C2CCOCC2)nc1C(F)(F)F`, with over 21; and `O=C(Nc1ccc2c(c1)B(O)OC2)c1cc(-c2ccccn2)n[nH]1`, with 8. Same read-out and setting: next, `Cn1nc(-c2ccccn2)cc1C(=O)Nc1ccc2c(c1)B(O)OC2`: over 2. For the compound `O=C(Nc1ccc2c(c1)B(O)OC2)c1cn(CC(F)(F)F)nc1C(F)(F)F`, the selectivity ratio in [1] is over 40.

With `O=C(Nc1ccc2c(c1)B(O)OC2)c1cn(-c2ccccn2)nc1C(F)(F)F`, in [1], the selectivity ratio was determined as 1.6. Still for that read-out and setting: next, `Cc1c(C(=O)Nc2ccc3c(c2)B(O)OC3)cnn1-c1ccccn1`: 15; `O=C(Nc1ccc2c(c1)B(O)OC2)c1cn(CCC(F)(F)F)nc1C(F)(F)F`: 38; `Cc1cccc(-n2nnc(C(=O)Nc3ccc4c(c3)B(O)OC4)c2C)n1`: over 10. The same measure, in the same setting: then `COc1cccc(-n2nnc(C(=O)Nc3ccc4c(c3)B(O)OC4)c2C)n1`, with over 80. For the compound `Cc1c(-c2ccccn2)coc1C(=O)Nc1ccc2c(c1)B(O)OC2`, the Drug metabolism entry in series [2], in series [3], in series [4], in series [5] and in [6] was “Metabolite_Detected” in each case. The selectivity ratio in [1] came out at 37. Take `Cc1c(C(=O)Nc2ccc3c(c2)B(O)OC3)nnn1-c1cccnc1`: the selectivity ratio in series [1] was over 1.8. Regarding `Cc1c(C(=O)Nc2ccc3c(c2)B(O)OC3)nnn1-c1ccccc1`, the selectivity ratio in [1] was over 1.7. The same measure, in the same setting: next, `O=C(Nc1ccc2c(c1)B(O)OC2)c1cn(C2CCC2)nc1C(F)(F)F`: 53. With `O=C(Nc1ccc2c(c1)B(O)OC2)c1cn(C(F)(F)F)nc1C(F)(F)F`, the selectivity ratio in [1] was over 31.

For the compound `Cc1nn(C2CCC2)cc1C(=O)Nc1ccc2c(c1)B(O)OC2`, the selectivity ratio in series [1] is over 4. Same read-out and setting: then `COc1ccccc1-n1cc(C(=O)Nc2ccc3c(c2)B(O)OC3)c(C)n1`, with 7.3; and `Cc1oc(C(=O)Nc2ccc3c(c2)B(O)OC3)cc1-c1ccccn1`, with 18. Same read-out and setting: next, `Cc1c(-c2ccccn2)csc1C(=O)Nc1ccc2c(c1)B(O)OC2`: 4. Regarding `Cc1c(C(=O)Nc2ccc3c(c2)B(O)OC3)nnn1-c1ccccn1`, the permeability result in series [7] is given as “Permeable”. Also, the Activity entry in [8], in series [10], in series [11], in series [13] and in series [15] was “Non-Toxic” each time. Moreover, the Drug metabolism entry in series [9], in series [14] and in series [16] was “Metabolite_Notdetected” each time. In addition, in [12], the clearance (usually the rate of elimination divided by the concentration) amounted to 1 mL/min/kg. In [1], the selectivity ratio was over 39. Regarding `Cc1nn(CCC(F)(F)F)cc1C(=O)Nc1ccc2c(c1)B(O)OC2`, the selectivity ratio in series [1] was over 11. As to `CCCCCCCCCCCCCCCCOP(=O)([O-])OCC[N+](C)(C)C` [MILTEFOSINE], the selectivity ratio in series [1] was over 6.2.
